Screening data deposited in PubChem by several laboratories.
A selection: hits, their analogues and other compounds. The true share with any hit is near 4.7%.
MrgX1 ag = human MrgX1 receptor agonism, primary screen | MrgX1-HEK293 cells, Fluo-4 calcium fluorescence, agonist mode; stronger effect = higher value | B-score at 10 µM | actives 0.44% (n = 310,000) | Q96LB2;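 active = calcium response B-score plate-corrected fluorescence ratio at least 3 library SD, with starting fluorescence B-score inside 5 SD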
Target sequence (Q96LB2 whole entry, looked up): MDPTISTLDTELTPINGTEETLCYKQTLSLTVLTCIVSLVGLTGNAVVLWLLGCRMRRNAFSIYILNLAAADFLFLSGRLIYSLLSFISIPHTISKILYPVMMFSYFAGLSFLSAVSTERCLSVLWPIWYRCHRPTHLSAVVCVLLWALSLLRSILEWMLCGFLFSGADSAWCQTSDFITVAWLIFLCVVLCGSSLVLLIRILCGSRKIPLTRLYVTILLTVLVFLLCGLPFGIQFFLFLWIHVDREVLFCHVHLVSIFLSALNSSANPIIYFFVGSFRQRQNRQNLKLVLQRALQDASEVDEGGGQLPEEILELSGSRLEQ
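Material: HEK293 cells stably expressing human MrgX1 receptor | Quantity: 15,000 cells per well | Times: Cells plated overnight, dye loaded 0.5 h 37 °C, 0.5 h room temperature | Measured by: Kinetic Fluo-4 NW fluorescence of intracellular calcium | Control set: Positive and negative controls per plate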
RGS4 block = human RGS4 inhibition. B-score at 10 µM. HEK293 M3R/RGS4 inducible, Fluo-4 calcium flux; stronger effect = higher value; triggered by carbachol at its EC20. actives 0.45% (n = 310,000). P49798. AID 463165;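 active = B-score, a plate-corrected calcium signal, over three deviations above library mean, with baseline fluorescence within five deviations of library mean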;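 also: RGS4 expression induced by doxycycline in cells with stable M3 receptor; B-score is computed from the integrated fluorescence ratio over baseline after carbachol; higher B-score means a larger calcium signal and so more RGS4 inhibition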
Target sequence (P49798 whole entry, looked up): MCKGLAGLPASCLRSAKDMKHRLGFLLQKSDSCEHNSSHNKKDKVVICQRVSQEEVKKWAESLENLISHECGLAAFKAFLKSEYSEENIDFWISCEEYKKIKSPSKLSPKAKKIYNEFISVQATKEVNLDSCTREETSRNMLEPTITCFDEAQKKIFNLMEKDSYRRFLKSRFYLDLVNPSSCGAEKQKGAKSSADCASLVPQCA
KCC2 mod = modulators of human KCC2 chloride dependent transport | Q9H2X9 | KCC2 cells, thallium flux FluoZin-2 fluorescence | B-score of Tl+ flux slope (higher = more flux/activation; lower = inhibition) at 10 µM | actives 2.2% (n = 190,000) | AID 1456;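 active = thallium flux slope and its plate-corrected score both differing from the plate sample mean at a set confidence after two filtering rounds, in either direction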;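 also: slope of fluorescence scaled to starting intensity during 10 to 20 s after thallium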
RGS4 act = RGS4 potentiation or activation. HEK293 M3R/inducible RGS4, carbachol calcium flux Fluo4; stronger effect = lower value. B-score at 10 µM. actives 0.92% (n = 310,000). AID 463111;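 active = B-score of the integrated calcium signal more than 4 SD below the library mean, with starting fluorescence not abnormally high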;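 also: negative B-score means reduced calcium response which marks RGS4 activation or potentiation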
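Assay system: Inducible-RGS4 HEK293 cells carrying M3 receptor | Schedule: Compound preincubation 20 min at room temperature before agonist | Signal: Kinetic calcium fluorescence imaging with Fluo4-AM dye, 2 µM | Read-out basis: B score from integrated fluorescence ratio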
MrgX1 antag = blocks BAM8-22 activation of human MrgX1 receptor; Q96LB2; MRGX1-HEK293 calcium flux, Fluo-4, BAM8-22 antagonism; stronger effect = lower value; B-score at 10 µM; actives 1.3% (n = 310,000); AID 588676;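 active = calcium-response B-score plate-corrected more than 3 library SD below zero, starting fluorescence within 5 deviations, no agonist response on first addition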;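 also: peak minus trough fluorescence over baseline after final BAM8-22 challenge near maximal dose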
MrgX1 allo act = allosterically activates human MrgX1 receptor signaling | MrgX1-HEK293, Fluo-4 calcium flux, FDSS; stronger effect = higher value | B-score at 10 µM | actives 0.63% (n = 310,000);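 active = plate-corrected calcium response at least 3 library SD above typical, normal starting fluorescence, not activating the receptor alone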;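 also: compound read alongside a low EC10 to EC30 dose of BAM8-22 agonist; peak minus trough fluorescence over baseline measured at the second addition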
KCC2 sec1 = confirmation of human KCC2 transport modulators; shares compounds with KCC2 mod; HEK293-KCC2, thallium flux, FluoZin2 fluorescence; stronger effect = higher value; normalised thallium flux (F/F0 slope) at 10 µM; actives 15% (n = 3,700); AID 1713;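 active = thallium flux slope above the same plate's solvent-only control mean plus 3 SD; inconclusive = the two replicate wells disagree; inactive = no significant difference from solvent-only control wells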
KCC2 bumet counter = thallium flux despite bumetanide block in KCC2 cells, secondary assay 3 | shares compounds with KCC2 mod | normalized thallium flux at 10 µM | actives 49% (n = 3,700) | HEK293-KCC2 + bumetanide/ouabain, thallium flux FluoZin2; stronger effect = higher value;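 active = thallium entry rate above the same plate's blocked-transporter control wells by more than 3 SD; inconclusive = the two repeat wells disagree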;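 also: raw slope of fluorescence over initial fluorescence between 10 and 20 s after thallium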
KCC2 sec2 = KCC2 (human) modulation, second secondary assay; shares compounds with KCC2 mod; HEK293-KCC2, thallium flux FluoZin2 fluorescence; actives lie on both sides; F/F0 rise rate, 10–20 s post-thallium; normalized thallium flux at 10 µM; actives 23% (n = 3,700);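 active = thallium flux slope more than 3 SD above or below the plate's solvent-only control mean, mostly below; inconclusive = the two repeat wells disagreed; inactive = no significant shift from solvent-only controls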
HEK293 Tl flux = parental HEK flux effect, counter-screen. shares compounds with KCC2 mod. HEK293 parental cells, thallium flux FluoZin2, ouabain; baseline-ratio fluorescence slope, 10–20 s after thallium. thallium flux rate (normalised fluorescence) at 10 µM. actives 46% (n = 3,700);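 active = thallium flux rate significantly above the same plate's solvent-only control wells, beyond their mean plus 3 SD; inconclusive = the two replicate wells gave conflicting results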
KCC2 ouabain = KCC2 (human) modulation, ouabain retest | shares compounds with KCC2 mod | HEK293-KCC2, thallium flux FluoZin2 fluorescence; bidirectional: low = inhibitor, high = activator | raw Tl+ flux slope (below DMSO = inhibition, above = activation) at 10 µM | actives 48% (n = 3,700) | AID 1717;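 active = thallium flux slope beyond 3 SD from same-plate DMSO control mean in most replicates, usually higher, sometimes lower; inconclusive = repeat tests gave conflicting results; inactive = no significant difference from controls in most replicates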;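 also: slope of initial-normalized fluorescence between seconds 10 and 20 after thallium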
HEK counter2 = parental HEK flux effect, counter-screen 2; shares compounds with KCC2 mod; HEK293 parental, thallium flux FluoZin-2 fluorescence slope; thallium flux slope at 10 µM; actives 33% (n = 3,700);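 active = thallium flux slope above the same plate's solvent-control mean plus 3 SD in both duplicate wells; inconclusive = duplicate wells that disagreed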;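 also: run without ouabain in cells lacking the KCC2 cotransporter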
Large screens that a line does not name were inactive (follow-up assays come after a bar, where shown).

Cc1occc1C(=O)Nc1cccc(Cl)c1Cl	none (no result: KCC2 mod)
O=C(O)c1ccccc1-c1ccccc1C(=O)Nc1ccc(F)cc1	none (no result: KCC2 mod)
O=[N+]([O-])c1ccc(/C([O-])=C(/C(=S)NCc2ccco2)[n+]2ccccc2)cc1	none
CCn1c(-c2csc3c2CCC(C)C3)n[nH]c1=S (configuration not stated)	KCC2 mod 11 | KCC2 sec1 inactive | KCC2 bumet counter 0.027 | KCC2 sec2 inactive | HEK293 Tl flux 0.024 | KCC2 ouabain 0.03 | HEK counter2 0.014
Cc1ccnc2nc(C(=O)OCC(=O)NCCc3ccccc3)nn12	none
O=S(=O)(c1ccccc1)N1CCN(c2ncnc3scc(-c4ccccc4)c23)CC1	none (no result: KCC2 mod)
ClC(Cl)(Cl)c1nc2ccccc2n2nncc12	none (no result: KCC2 mod)
O=C(NC(=S)Nc1ccccc1C(F)(F)F)c1ccccc1F	KCC2 mod 99.3 | KCC2 sec1 inactive | KCC2 bumet counter 0.087 | KCC2 sec2 0.0518 | HEK293 Tl flux 0.0547 | KCC2 ouabain 0.0675 | HEK counter2 0.0517
Cc1ccccc1C(=O)NC(=S)Nc1ccccc1[N+](=O)[O-]	KCC2 mod 14 | KCC2 sec1 inactive | KCC2 bumet counter 0.0129 | KCC2 sec2 inactive | HEK293 Tl flux 0.0109 | KCC2 ouabain inactive | HEK counter2 inactive
CS(=O)(=O)N(CC(=O)N1CCCC1)c1ccc2c(c1)OCCO2	none (no result: KCC2 mod) | KCC2 sec1 inactive | KCC2 bumet counter inactive | KCC2 sec2 inactive | HEK293 Tl flux inactive | KCC2 ouabain inactive | HEK counter2 inactive
O=C(Nc1nnc(-c2ccccc2Cl)o1)c1cc2cc([N+](=O)[O-])ccc2s1	KCC2 mod 6.6 (no result: MrgX1 ag, RGS4 block, RGS4 act, MrgX1 antag, MrgX1 allo act) | KCC2 sec1 inactive | KCC2 bumet counter 0.015 | KCC2 sec2 inactive | HEK293 Tl flux 0.016 | KCC2 ouabain inconclusive | HEK counter2 0.017
CC(C)Cn1c(-c2csc(C(C)C)c2)n[nH]c1=S	KCC2 mod 21 | KCC2 sec1 0.0152 | KCC2 bumet counter 0.0801 | KCC2 sec2 inactive | HEK293 Tl flux 0.0315 | KCC2 ouabain 0.0559 | HEK counter2 0.0122
N#Cc1nc(-c2ccco2)oc1N1CCN(Cc2ccccc2)CC1	none (no result: KCC2 mod) | KCC2 sec1 inactive | KCC2 bumet counter inactive | KCC2 sec2 0.026 | HEK293 Tl flux inactive | KCC2 ouabain 0.028 | HEK counter2 inactive
COc1ccc(CC(=O)Nc2ccccc2-c2ccccc2)cc1OC	none (no result: KCC2 mod)
O=C(Nc1ccccc1C(=O)Nc1nnc(C(F)(F)F)s1)c1ccccc1	KCC2 mod 3.2 | KCC2 sec1 inconclusive | KCC2 bumet counter 0.022 | KCC2 sec2 inactive | HEK293 Tl flux inconclusive | KCC2 ouabain inactive | HEK counter2 inactive
CN(C)CCCn1c(-c2ccccc2)nc(=S)c2c1CCCC2	none
O=C(NCc1ccc(Cl)cc1)N1CCN(Cc2ccccc2)CC1	none (no result: KCC2 mod)
CCC1CCCCN1S(=O)(=O)c1ccc(C(=O)Nc2nnc(-c3cccs3)o2)cc1 (configuration not stated)	MrgX1 ag 65, KCC2 mod 15 (no result: RGS4 block, RGS4 act) | KCC2 sec1 0.014 | KCC2 bumet counter 0.054 | KCC2 sec2 inactive | HEK293 Tl flux 0.024 | KCC2 ouabain 0.045 | HEK counter2 0.012
S=c1[nH]nc(-c2cccs2)n1/N=C/c1cn(-c2ccccc2)nc1-c1cccs1	none
COc1ccc(NC(=O)CN(C)C(=O)c2ccccc2Sc2ncnc3sc(C)c(C)c23)cc1	none (no result: KCC2 mod)
CC(C)(C)c1ccc(NC(=O)C(=O)C2C(=O)Nc3ccccc32)cc1 (configuration not stated)	KCC2 mod 7.9 | KCC2 sec1 inactive | KCC2 bumet counter 0.025 | KCC2 sec2 inconclusive | HEK293 Tl flux 0.018 | KCC2 ouabain 0.028 | HEK counter2 0.02
S=C(NCc1ccccc1Cl)Nc1ccccc1Cl	KCC2 mod 6.1 | KCC2 sec1 inactive | KCC2 bumet counter 0.012 | KCC2 sec2 inactive | HEK293 Tl flux inactive | KCC2 ouabain inconclusive | HEK counter2 inactive
COC(=O)c1ccccc1NC(=S)NC(=O)c1ccccc1C	KCC2 mod 4.73 | KCC2 sec1 inactive | KCC2 bumet counter 0.0401 | KCC2 sec2 inactive | HEK293 Tl flux 0.0135 | KCC2 ouabain inconclusive | HEK counter2 inconclusive
Cc1nc2c(C#N)cnn2c2c1CCN(Cc1ccccc1)N2C	none
Cn1cc([N+](=O)[O-])c(C(=O)NC2CCCCCC2)n1	none (no result: KCC2 mod)
O=C(Cn1c(=O)sc2ccccc21)Nc1ccccc1	KCC2 mod 6.7 | KCC2 sec1 inactive | KCC2 bumet counter inactive | KCC2 sec2 inactive | HEK293 Tl flux inactive | KCC2 ouabain inactive | HEK counter2 inactive
Cc1ccc2nc(N3CCN(Cc4ccc(F)cc4)C3=O)c(C)cc2c1	none (no result: KCC2 mod) | KCC2 sec1 inactive | KCC2 bumet counter inactive | KCC2 sec2 0.024 | HEK293 Tl flux inactive | KCC2 ouabain inactive | HEK counter2 inactive
CCC(C(=O)N1CCOCC1)n1c2ccccc2c2nc(=O)cc(C)n21 (configuration not stated)	none (no result: KCC2 mod)
N#Cc1nc(COc2ccccc2F)oc1NCCc1ccccc1	none (no result: KCC2 mod) | KCC2 sec1 inactive | KCC2 bumet counter inconclusive | KCC2 sec2 0.025 | HEK293 Tl flux 0.0064 | KCC2 ouabain 0.014 | HEK counter2 inactive
Cc1nc2nc(-c3ccc(Cl)cc3)cn2nc1C	none (no result: KCC2 mod) | KCC2 sec1 inactive | KCC2 bumet counter inactive | KCC2 sec2 inactive | HEK293 Tl flux inactive | KCC2 ouabain inactive | HEK counter2 inactive
